In brackets after ≈: the same amount, converted by molar mass.
Legend:
Escherichia coli [1] = assay: Synergic activity against IMP-1 beta lactamase produced by Escherichia coli in presence of Piperacillin and Tazobactam; S = susceptible; type: functional
Outline: (§1)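 Synergy with piperacillin against metallo-β-lactamase-producing strains (IMP-1; SPM-1, VIM-1 or VIM-7 carriers). The initial screen used […] at a 1:1 antibiotic:inhibitor ratio. Inhibitor was tested with tazobactam or DVR-II-183 added as a serine β-lactamase inhibitor, or without one.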

[2] = biological target: T1, Metallo-beta-lactamase type 2 (Bacillus cereus, UniProt P14488); assay: Inhibition of class B (BCII) metallo-beta-lactamase representative enzyme
T1 sequence (P14488 whole entry): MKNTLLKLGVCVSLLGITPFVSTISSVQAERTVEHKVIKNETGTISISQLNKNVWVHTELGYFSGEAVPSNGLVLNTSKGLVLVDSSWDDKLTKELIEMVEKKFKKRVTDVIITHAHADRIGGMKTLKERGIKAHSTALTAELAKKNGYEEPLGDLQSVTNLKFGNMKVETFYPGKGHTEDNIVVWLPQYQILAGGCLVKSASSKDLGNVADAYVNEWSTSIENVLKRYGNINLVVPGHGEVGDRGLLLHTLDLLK
Outline: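 BCII metallo-β-lactamase assay: inhibitor and enzyme incubated together for 4 min in 970 µL, then concentrated nitrocefin added to 1 mL final volume. IC50 determined from nitrocefin hydrolysis.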

Beta-lactamase L1 = Beta-lactamase L1 (Stenotrophomonas maltophilia, UniProt P52700); assay: Beta-Lactamase Inhibition of metallo-beta-lactamase representative class B (L1) enzyme
Outline: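 For the metallo enzyme, inhibitor and enzyme were preincubated for 4 min. Concentrated nitrocefin was then added to give the final assay volume, and IC50 was determined.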

[3] = biological target: Beta-lactamase TEM (Escherichia coli) (UniProt P62593); assay: Beta-Lactamase inhibitory activity against representative class A (TEM-1) serine enzyme from Escherichia coli ATCC 35218 in presence of Piperacillin
Outline: (§2)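 MIC of piperacillin against β-lactamase-producing strains, with the piperacillin concentration varied and the inhibitor held constant at […].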

Staphylococcus aureus = assay: Antibacterial activity was determined against the Staphylococcus aureus ATCC 29213 in presence of Piperacillin; type: functional; outline: as §2
[4] = biological target: Beta-lactamase (Escherichia coli K-12) (UniProt P00811)
Pseudomonas aeruginosa [5] = assay: Synergistic activity against SPM-1 beta lactamase produced by Pseudomonas aeruginosa in presence of Piperacillin and Tazobactam; R = Resistant
Pseudomonas aeruginosa [6] = assay: Synergistic activity against VIM-7 beta lactamase produced by Pseudomonas aeruginosa in presence of Piperacillin and Tazobactam; R = Resistant
Pseudomonas aeruginosa [7] = assay: Synergistic activity against VIM-1 beta lactamase produced by Pseudomonas aeruginosa in presence of Piperacillin and Tazobactam; R = Resistant
[8] = Synergic activity against IMP-1 beta lactamase produced by Escherichia coli in presence of Piperacillin; type: functional; outline: as §1
[9] = Synergic activity against IMP-1 beta lactamase produced by Escherichia coli in presence of Piperacillin and DVRII183; type: functional; outline: as §1
[10] = Synergic activity against IMP-1 beta lactamase produced by Escherichia coli in presence of Piperacillin and Tazobactam; type: functional; outline: as §1
Escherichia coli [11] = assay: Synergic activity against IMP-1 beta lactamase produced by Escherichia coli in presence of Piperacillin; S = susceptible; type: functional; outline: as §1
Escherichia coli [12] = assay: Synergic activity against IMP-1 beta lactamase producing Escherichia coli in presence of Piperacillin and compound 48; S = susceptible; type: functional; outline: as §1
[13] = Synergistic activity against VIM-1 beta lactamase produced by Escherichia coli in presence of Piperacillin and Tazobactam; type: functional, plasmodium aeruginosa; details: Pseudomonas aeruginosa; outline: as §1
[14] = Synergistic activity against VIM-7 beta lactamase produced by Escherichia coli in presence of Piperacillin; type: functional, plasmodium aeruginosa; details: Pseudomonas aeruginosa
[15] = Synergistic activity against VIM-7 beta lactamase produced by Escherichia coli in presence of Piperacillin and DVRII183; type: functional, plasmodium aeruginosa; details: Pseudomonas aeruginosa; outline: as §1
[16] = Synergistic activity against VIM-7 beta lactamase produced by Escherichia coli in presence of Piperacillin and Tazobactam; type: functional, plasmodium aeruginosa; details: Pseudomonas aeruginosa; outline: as §1
[17] = Synergistic activity against SPM-1 beta lactamase produced by Pseudomonas aeruginosa in presence of Piperacillin
[18] = Synergistic activity against VIM-1 beta lactamase produced by Pseudomonas aeruginosa in presence of Piperacillin
[19] = Synergistic activity against SPM-1 beta lactamase produced by Pseudomonas aeruginosa in presence of Piperacillin and DVRII183
[20] = Synergistic activity against VIM-1 beta lactamase produced by Pseudomonas aeruginosa in presence of Piperacillin and DVRII183
[21] = Synergistic activity against SPM-1 beta lactamase produced by Pseudomonas aeruginosa in presence of Piperacillin and Tazobactam
Pseudomonas aeruginosa [22] = assay: Synergistic activity against VIM-7 beta lactamase produced by Pseudomonas aeruginosa in presence of Piperacillin; R = Resistant
Pseudomonas aeruginosa [23] = assay: Synergistic activity against VIM-1 beta lactamase produced by Pseudomonas aeruginosa in presence of Piperacillin; R = Resistant
Pseudomonas aeruginosa [24] = assay: Synergistic activity against SPM-1 beta lactamase produced by Pseudomonas aeruginosa in presence of Piperacillin; S = susceptible
Pseudomonas aeruginosa [25] = assay: Synergistic activity against VIM-7 beta lactamase produced by Pseudomonas aeruginosa in presence of Piperacillin and compound 48; R = Resistant
Pseudomonas aeruginosa [26] = assay: Synergistic activity against SPM-1 beta lactamase produced by Pseudomonas aeruginosa in presence of Piperacillin and Tazobactam; S = susceptible
Pseudomonas aeruginosa [27] = assay: Synergistic activity against SPM-1 beta lactamase produced by Pseudomonas aeruginosa in presence of Piperacillin and compound 48; S = susceptible
Pseudomonas aeruginosa [28] = assay: Synergistic activity against VIM-1 beta lactamase produced by Pseudomonas aeruginosa in presence of Piperacillin and compound 48; S = susceptible
Beta-lactamase TEM = Beta-lactamase TEM (Escherichia coli, UniProt P62593); assay: Beta-Lactamase inhibitory activity against representative class A (TEM-1) serine enzyme
Outline: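 Serine β-lactamase assay: inhibitor preincubated with enzyme for 4 min in 100 µL, then an aliquot transferred into dilute nitrocefin substrate (1 mL final). IC50 is expressed as the inhibitor concentration in the 100 µL incubation, from multiple experiments.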

[29] = Synergic activity against IMP-1 beta lactamase produced by Escherichia coli was determined in presence of Piperacillin; type: functional

Beta-lactamase TEM (Escherichia coli), sequence (P62593 whole entry): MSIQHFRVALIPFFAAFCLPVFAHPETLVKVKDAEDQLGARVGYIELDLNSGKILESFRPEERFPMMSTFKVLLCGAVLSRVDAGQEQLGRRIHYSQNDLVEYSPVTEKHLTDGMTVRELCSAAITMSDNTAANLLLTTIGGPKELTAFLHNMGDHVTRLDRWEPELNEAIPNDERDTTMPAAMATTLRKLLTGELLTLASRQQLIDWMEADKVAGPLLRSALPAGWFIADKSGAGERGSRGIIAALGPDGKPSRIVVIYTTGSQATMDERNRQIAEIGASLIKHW
Beta-lactamase L1, sequence (P52700 whole entry): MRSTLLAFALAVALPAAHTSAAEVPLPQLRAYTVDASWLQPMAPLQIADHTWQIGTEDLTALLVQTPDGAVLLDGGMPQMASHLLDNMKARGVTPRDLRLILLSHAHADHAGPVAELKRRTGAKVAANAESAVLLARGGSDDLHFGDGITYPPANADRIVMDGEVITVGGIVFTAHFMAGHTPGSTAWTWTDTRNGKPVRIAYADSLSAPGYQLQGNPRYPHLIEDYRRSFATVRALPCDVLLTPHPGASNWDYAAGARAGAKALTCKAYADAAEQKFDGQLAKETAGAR
Beta-lactamase (Escherichia coli K-12), sequence (P00811 whole entry): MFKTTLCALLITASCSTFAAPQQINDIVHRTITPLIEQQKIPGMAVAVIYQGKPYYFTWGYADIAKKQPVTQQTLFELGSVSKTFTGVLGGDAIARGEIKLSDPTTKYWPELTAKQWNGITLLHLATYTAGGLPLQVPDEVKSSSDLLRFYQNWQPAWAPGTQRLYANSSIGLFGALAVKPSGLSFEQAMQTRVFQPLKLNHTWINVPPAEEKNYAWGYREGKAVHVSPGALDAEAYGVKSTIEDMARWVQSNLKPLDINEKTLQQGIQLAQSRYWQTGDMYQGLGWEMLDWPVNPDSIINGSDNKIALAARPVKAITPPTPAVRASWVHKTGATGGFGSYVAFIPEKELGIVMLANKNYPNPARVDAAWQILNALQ
Beta-lactamase TEM, sequence (P62593 whole entry): as the sequence (P62593 whole entry) above

Compound: CC1(C)S[C@@H]2[C@@H](CS)C(=O)N2[C@H]1C(=O)O
- Activity (Escherichia coli [1]): Susceptible
- IC50 [2]: 1.7 µM
- IC50 (Beta-lactamase L1): 10.9 µM
- MIC [3]: > 128 µg/mL
- MIC (Staphylococcus aureus): 4 µg/mL
- MIC [4]: 2 µg/mL (≈ 8.09 µM)
- Activity (Pseudomonas aeruginosa [5]): Resistant
- Activity (Pseudomonas aeruginosa [6]): Resistant
- Activity (Pseudomonas aeruginosa [7]): Resistant

Compound: CC1(C)[C@H](C(=O)O)N2C(=O)[C@@H](CO)[C@H]2S1(=O)=O
- IC50 [2]: > 200 µM
- IC50 (Beta-lactamase L1): 72.3 µM
- MIC [3]: 1 µg/mL
- MIC (Staphylococcus aureus): 1 µg/mL
- MIC [4]: 0.125 µg/mL (≈ 0.475 µM)

Compound: O=C(O)c1cccc(C(=O)O)n1 [DIPICOLINIC ACID]
- IC50 [2]: 21.8 µM
- IC50 (Beta-lactamase L1): 7.8 µM

Compound: CC1(C)[C@H](C(=O)O)N2C(=O)[C@@H](CS)[C@H]2S1(=O)=O
- MIC [8]: 8 µg/mL
- MIC [9]: 8 µg/mL
- MIC [10]: 8 µg/mL
- Activity (Escherichia coli [1]): Susceptible
- Activity (Escherichia coli [11]): Susceptible
- Activity (Escherichia coli [12]): Susceptible
- IC50 [2]: 1.4 µM
- IC50 (Beta-lactamase L1): 0.1 µM
- MIC [3]: 8 µg/mL
- MIC (Staphylococcus aureus): 2 µg/mL
- MIC [13]: > 128 µg/mL
- MIC [14]: > 128 µg/mL
- MIC [15]: > 128 µg/mL
- MIC [16]: > 128 µg/mL
- MIC [4]: 0.25 µg/mL (≈ 0.895 µM)
- MIC [17]: 64 µg/mL
- MIC [18]: > 128 µg/mL
- MIC [19]: 64 µg/mL
- MIC [20]: 128 µg/mL
- MIC [21]: 64 µg/mL
- Activity (Pseudomonas aeruginosa [22]): Resistant
- Activity (Pseudomonas aeruginosa [23]): Resistant
- Activity (Pseudomonas aeruginosa [24]): Susceptible
- Activity (Pseudomonas aeruginosa [6]): Resistant
- Activity (Pseudomonas aeruginosa [7]): Resistant
- Activity (Pseudomonas aeruginosa [25]): Resistant
- Activity (Pseudomonas aeruginosa [26]): Susceptible
- Activity (Pseudomonas aeruginosa [27]): Susceptible
- Activity (Pseudomonas aeruginosa [28]): Susceptible

Compound: CC1(C)[C@H](C(=O)O)N2C(=O)[C@H](CO)[C@H]2S1(=O)=O
- IC50 [2]: > 200 µM
- IC50 (Beta-lactamase L1): > 200 µM
- MIC [3]: 8 µg/mL
- MIC (Staphylococcus aureus): 2 µg/mL
- MIC [4]: 0.25 µg/mL (≈ 0.95 µM)

Compound: CC1(C)S[C@@H]2[C@@H](S)C(=O)N2[C@H]1C(=O)O
- IC50 [2]: 17.2 µM
- IC50 (Beta-lactamase L1): 36.9 µM
- MIC [3]: > 128 µg/mL
- IC50 (Beta-lactamase TEM): 988 µM
- MIC (Staphylococcus aureus): 8 µg/mL
- MIC [4]: 2 µg/mL (≈ 8.57 µM)

Compound: CC1(C)S[C@@H]2[C@H](S)C(=O)N2[C@H]1C(=O)O
- IC50 [2]: 17.8 µM
- IC50 (Beta-lactamase L1): 41.4 µM
- MIC [3]: > 128 µg/mL
- IC50 (Beta-lactamase TEM): > 1000 µM
- MIC (Staphylococcus aureus): 8 µg/mL
- MIC [4]: 2 µg/mL (≈ 8.57 µM)

Compound: C[C@]1(Cn2ccnn2)[C@H](C(=O)[O-])N2C(=O)C[C@H]2S1(=O)=O.[Na+] [TAZOBACTAM SODIUM]
- MIC [29]: > 128 µg/mL
- IC50 [2]: > 200 µM
- IC50 (Beta-lactamase L1): > 200 µM
- MIC [3]: 1 µg/mL
- MIC (Staphylococcus aureus): 1 µg/mL
- MIC [14]: > 128 µg/mL
- MIC [4]: 0.5 µg/mL
- MIC [17]: > 128 µg/mL
- MIC [18]: > 128 µg/mL
- Activity (Pseudomonas aeruginosa [22]): Resistant
- Activity (Pseudomonas aeruginosa [23]): Resistant
